Measured values taken from ChEMBL document CHEMBL1138361, “4-acyl-1-(4-aminoalkoxyphenyl)-2-ketopiperazines as a novel class of non-brain-penetrant histamine H3 receptor antagonists” (J Med Chem, 2007).

What was measured:
[1] = Partition coefficient, log D at pH 7.4; format: physicochemical; settings: octanol/water
Outline: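 Compound in phosphate buffer was shaken with buffer-saturated octanol (3 × 50 inversions). Phases were separated by centrifugation at 300g for 15 min. Both phases were quantified by HPLC, and log D was calculated from peak areas normalized to injection volume.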

[2] = Clearance in CD Sprague-Dawley rat at 1.0 mg/kg, iv; format: ADME, organism-based; design: dose 1 mg/kg, route intravenous; settings: in vivo
Outline: (§1)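 Single iv and oral doses given to male CD Sprague-Dawley rats (1 mg/kg iv, 3 mg/kg po) and male Beagle dogs (1 mg/kg iv, 2 mg/kg po). Vehicle was a DMSO-PEG 200-water (5:45:50) solution. Serial and terminal blood samples were taken at time points up to 7, 12 or 24 h postdose.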

[3] = Cmax in CD Sprague-Dawley rat at 1.0 mg/kg, iv; format: ADME, organism-based; design: dose 1 mg/kg, route intravenous; settings: in vivo; outline: as §1
[4] = Cmax in CD Sprague-Dawley rat at 3.0 mg/kg, po; format: ADME, organism-based; design: dose 3 mg/kg, route oral; settings: in vivo; outline: as §1
[5] = Tmax in CD Sprague-Dawley rat at 3.0 mg/kg, po; format: ADME, organism-based; design: dose 3 mg/kg, route oral; settings: in vivo; outline: as §1
[6] = Tmax in CD Sprague-Dawley rat at 1.0 mg/kg, iv; format: ADME, organism-based; design: dose 1 mg/kg, route intravenous; settings: in vivo; outline: as §1
[7] = Half life in CD Sprague-Dawley rat at 1.0 mg/kg, iv; format: ADME, organism-based; design: dose 1 mg/kg, route intravenous; settings: in vivo; outline: as §1
[8] = AUC in CD Sprague-Dawley rat at 1.0 mg/kg, iv; format: ADME, organism-based; design: dose 1 mg/kg, route intravenous; settings: plasma; outline: as §1
[9] = AUC in CD Sprague-Dawley rat at 3.0 mg/kg, po; format: ADME, organism-based; design: dose 3 mg/kg, route oral; settings: plasma; outline: as §1
[10] = Volume of distribution in CD Sprague-Dawley rat at 1.0 mg/kg, iv; format: ADME, organism-based; design: dose 1 mg/kg, route intravenous; settings: in vivo; outline: as §1
[11] = Ratio of drug level in brain to blood in CD Sprague-Dawley rat at 1 mg/kg, iv after 5 mins; format: ADME, organism-based; design: dose 1 mg/kg, route intravenous; settings: brain and blood
Outline: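 Male CD Sprague-Dawley rats were dosed iv in DMSO-PEG 200-water (5:45:50). Blood and brain were collected 5 min postdose under terminal isoflurane anesthesia. Blood was protein-precipitated; brain was homogenized and extracted. Parent drug was quantified by LCMS/MS.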

[12] = Cmax in Beagle dog at 2.0 mg/kg, po; format: ADME, organism-based, Canis lupus familiaris; design: dose 2 mg/kg, route oral; settings: in vivo; outline: as §1
[13] = Oral bioavailability in CD Sprague-Dawley rat at 3.0 mg/kg, po; format: ADME, organism-based; settings: in vivo; outline: as §1
[14] = AUC in Beagle dog at 1.0 mg/kg, iv; format: ADME, organism-based, Canis lupus familiaris; design: dose 1 mg/kg, route intravenous; settings: plasma; outline: as §1
[15] = Cmax in Beagle dog at 1.0 mg/kg, iv; format: ADME, organism-based, Canis lupus familiaris; design: dose 1 mg/kg, route intravenous; settings: in vivo; outline: as §1
[16] = Oral bioavailability in Beagle dog at 2.0 mg/kg, po; format: ADME, organism-based, Canis lupus familiaris; settings: in vivo; outline: as §1
[17] = Volume of distribution in Beagle dog at 1.0 mg/kg, iv; format: ADME, organism-based, Canis lupus familiaris; design: dose 1 mg/kg, route intravenous; settings: in vivo; outline: as §1
[18] = Clearance in Beagle dog at 1.0 mg/kg, iv; format: ADME, organism-based, Canis lupus familiaris; design: dose 1 mg/kg, route intravenous; settings: in vivo; outline: as §1
[19] = Half life in Beagle dog at 1.0 mg/kg, iv; format: ADME, organism-based, Canis lupus familiaris; design: dose 1 mg/kg, route intravenous; settings: in vivo; outline: as §1
[20] = Tmax in Beagle dog at 2.0 mg/kg, po; format: ADME, organism-based, Canis lupus familiaris; design: dose 2 mg/kg, route oral; settings: in vivo; outline: as §1
[21] = AUC in Beagle dog at 2.0 mg/kg, po; format: ADME, organism-based, Canis lupus familiaris; design: dose 2 mg/kg, route oral; settings: plasma; outline: as §1
[22] = Tmax in Beagle dog at 1.0 mg/kg, iv; format: ADME, organism-based, Canis lupus familiaris; design: dose 1 mg/kg, route intravenous; settings: in vivo; outline: as §1

For `CS(=O)(=O)c1ccc(C(=O)N2CCN(c3ccc(OC4CCN(C5CCCC5)CC4)cc3)C(=O)C2)cc1`, the logD [1] was -0.46.

Compound `O=C(c1ccc(Cl)cc1)N1CCN(c2ccc(OC3CCN(C4CCCC4)CC3)cc2)C(=O)C1` has a logD [1] of 1.52.

For `O=C(c1cnn2cccnc12)N1CCN(c2ccc(OCCCN3CCCCC3)cc2)C(=O)C1`, the logD [1] was -1.1.

Compound `O=C(c1ccccc1)N1CCN(c2ccc(OCCCN3CCCCC3)cc2)C(=O)C1` has a logD [1] of -0.09.

`O=C(c1ccc(F)cc1)N1CCN(c2ccc(OCCCN3CCCCCC3)cc2)C(=O)C1` showed a logD [1] of -0.47.

`O=C(c1ccc(F)cc1F)N1CCN(c2ccc(OCCCN3CCCCC3)cc2)C(=O)C1` gave a logD [1] of 0.1.

`C[C@H]1CCCN1CCCOc1ccc(N2CCN(C(=O)c3cc(F)cc(F)c3)CC2=O)cc1` showed a logD [1] of 0.09.

Compound `Cc1ccc(C(=O)N2CCN(c3ccc(OC4CCN(C5CCC5)CC4)cc3)C(=O)C2)cc1` has a logD [1] of 1.3.

With `O=C(c1ccc(F)cc1)N1CCN(c2ccc(OCCCN3CCCC3)cc2)C(=O)C1.O=CO` the clearance [2] was 31 mL/min/kg, the Cmax [3] was 342 ng/mL and the Cmax [4] was 40 ng/mL. For the same compound, the logD [1] was 0.14, the Tmax [5] was 7 h and the Tmax [6] was 4.8 min. For the same compound, the half-life [7] was 1.3 h, the AUC [8] was 536 ng·h/mL and the AUC [9] was 355 ng·h/mL. For the same compound, the Vd [10] was 2 L/kg.

With `O=C(c1ccc(F)cc1F)N1CCN(c2ccc(OC3CCN(C4CCCC4)CC3)cc2)C(=O)C1` the logD [1] was 0.96.

Compound `N#Cc1ccc(C(=O)N2CCN(c3ccc(OCCCN4CCCCC4)cc3)C(=O)C2)cc1` has a logD [1] of -0.38.

`CS(=O)(=O)c1ccc(C(=O)N2CCN(c3ccc(OC4CCN(C5CCC5)CC4)cc3)C(=O)C2)cc1.O=CO` gave a Cmax [4] of 10 ng/mL, a logD [1] of -0.38 and a Tmax [5] of 4 h. For the same compound, the AUC [9] was 67 ng·h/mL.

`O=C(c1cc(F)cc(F)c1)N1CCN(c2ccc(OCCCN3CCCCC3)cc2)C(=O)C1` showed a logD [1] of 0.2.

`CC(C)N1CCC(Oc2ccc(N3CCN(C(=O)c4ccc(F)cc4F)CC3=O)cc2)CC1` showed a logD [1] of -0.05.

`CC(C)N1CCC(Oc2ccc(N3CCN(C(=O)c4cc(F)cc(F)c4)CC3=O)cc2)CC1` showed a logD [1] of 0.06.

Work on `C[C@@H]1CCCN1CCCOc1ccc(N2CCN(C(=O)c3cc(F)cc(F)c3)CC2=O)cc1` yielded a logD [1] of -0.02.

For `Cl.O=C(c1ccc(Cl)cc1)N1CCN(c2ccc(OC3CCN(C4CCC4)CC3)cc2)C(=O)C1`, the logD [1] was 1.51 and the Kp at 5 min [11] was 0.4.

`O=C(c1ccc(C(=O)N2CCN(c3ccc(OC4CCN(C5CCC5)CC4)cc3)C(=O)C2)cc1)N1CCC1.O=CO` gave a logD [1] of -0.29 and a Kp at 5 min [11] of 0.1.

`Cc1ccc(C(=O)N2CCN(c3ccc(OCCCN4CCCCC4)cc3)C(=O)C2)cc1` gave a logD [1] of 0.48.

For `C[C@@H]1CCCN1CCCOc1ccc(N2CCN(C(=O)c3ccc(F)cc3F)CC2=O)cc1.O=CO`, the clearance [2] was 31 mL/min/kg, the Cmax [3] was 291 ng/mL and the Cmax [12] was 734 ng/mL. The Cmax [4] was 109 ng/mL, the logD [1] was -0.08 and the bioavailability [13] was 48%. For the same compound, the Tmax [5] was 4 h, the AUC [14] was 2160 ng·h/mL and the Cmax [15] was 414 ng/mL. For the same compound, the bioavailability [16] was 100%, the Tmax [6] was 4.8 min and the Vd [17] was 2.3 L/kg. For the same compound, the clearance [18] was 6.5 mL/min/kg, the half-life [19] was 4.3 h and the Tmax [20] was 4 h. It also gave a half-life [7] of 1.1 h, an AUC [21] of 4800 ng·h/mL and an AUC [8] of 682 ng·h/mL. The Tmax [22] was 4.8 min, the Kp at 5 min [11] was 0.2 and the AUC [9] was 753 ng·h/mL. It also gave a Vd [10] of 2 L/kg.

With `O=C(c1cc(F)cc(F)c1)N1CCN(c2ccc(OC3CCN(C4CCCC4)CC3)cc2)C(=O)C1` the logD [1] was 1.03.

For `C[C@@H]1CCCN1CCCOc1ccc(N2CCN(C(=O)c3ccc(C#N)cc3)CC2=O)cc1.O=CO`, the clearance [2] was 13 mL/min/kg, the Cmax [3] was 729 ng/mL and the Cmax [4] was 52 ng/mL. It also gave a logD [1] of -0.59, a bioavailability [13] of 7% and a Tmax [5] of 7 h. It also gave a Tmax [6] of 4.8 min, a half-life [7] of 1.8 h and an AUC [8] of 1190 ng·h/mL. For the same compound, the AUC [9] was 441 ng·h/mL and the Vd [10] was 2.1 L/kg.

In the case of `O=C(c1cc(F)cc(F)c1)N1CCN(c2ccc(OC3CCN(C4CCC4)CC3)cc2)C(=O)C1`, the logD [1] is reported as 0.99.

`N#Cc1ccc(C(=O)N2CCN(c3ccc(OCCCN4CCCCCC4)cc3)C(=O)C2)cc1` gave a logD [1] of -0.39.
